The text below walks through data of ChEMBL document CHEMBL5154815, “A Series of Substituted Bis-Aminotriazines Are Activators of the Natriuretic Peptide Receptor C” (J Med Chem, 2022).

Data set [1] is described as follows: Stability in Sprague-Dawley rat hepatocytes assessed as clearance per […] at 1 uM after 20 mins by LC-MS/MS analysis. The format is ADME, cell-based, Hepatocyte.
Data set [2] is described as follows: Solubility of compound in PBS at 10 mM after 3 hrs by UV analysis. Particulars: buffer, 10000 µM.
The target of data set [3] is T1, Atrial natriuretic peptide receptor 3 (Rattus norvegicus, UniProt P41740).
T1 sequence (P41740 whole entry): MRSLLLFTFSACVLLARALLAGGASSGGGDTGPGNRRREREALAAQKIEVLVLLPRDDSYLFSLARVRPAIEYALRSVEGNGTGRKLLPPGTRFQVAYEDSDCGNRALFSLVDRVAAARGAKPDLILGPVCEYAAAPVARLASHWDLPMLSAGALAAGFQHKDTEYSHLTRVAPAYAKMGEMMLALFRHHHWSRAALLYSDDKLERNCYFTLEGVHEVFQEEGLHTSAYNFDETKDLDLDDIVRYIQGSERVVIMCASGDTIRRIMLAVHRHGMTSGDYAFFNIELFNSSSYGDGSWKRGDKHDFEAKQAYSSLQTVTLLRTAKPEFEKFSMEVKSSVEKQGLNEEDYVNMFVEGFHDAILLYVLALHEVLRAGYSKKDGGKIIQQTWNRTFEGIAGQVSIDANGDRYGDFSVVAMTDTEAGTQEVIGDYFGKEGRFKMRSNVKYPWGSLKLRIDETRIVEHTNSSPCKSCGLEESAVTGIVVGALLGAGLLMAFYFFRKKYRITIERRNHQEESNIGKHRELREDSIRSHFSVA
In words: Agonist activity at NPRC in rat aorta assessed as vasorelaxation by Organ bath assay. The format is tissue-based.

The target of data set [4] is T2, Atrial natriuretic peptide receptor 3 (Mus musculus, UniProt P70180).
T2 sequence (P70180 whole entry): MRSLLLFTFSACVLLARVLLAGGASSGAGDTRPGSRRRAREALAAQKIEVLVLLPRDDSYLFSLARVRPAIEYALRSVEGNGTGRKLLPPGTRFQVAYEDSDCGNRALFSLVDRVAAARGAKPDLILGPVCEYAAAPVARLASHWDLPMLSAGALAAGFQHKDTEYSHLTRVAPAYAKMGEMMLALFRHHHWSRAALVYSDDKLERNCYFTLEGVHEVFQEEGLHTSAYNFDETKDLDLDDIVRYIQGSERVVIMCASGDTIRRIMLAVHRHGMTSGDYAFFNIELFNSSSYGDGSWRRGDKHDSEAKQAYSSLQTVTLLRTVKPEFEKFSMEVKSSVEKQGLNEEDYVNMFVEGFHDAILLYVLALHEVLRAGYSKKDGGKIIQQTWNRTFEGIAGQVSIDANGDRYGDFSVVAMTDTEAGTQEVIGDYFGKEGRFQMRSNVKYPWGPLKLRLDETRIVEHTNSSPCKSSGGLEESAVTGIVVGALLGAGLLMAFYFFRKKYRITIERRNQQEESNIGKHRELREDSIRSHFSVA
As to the kind of experiment: Agonist activity at NPRC in wild type mouse mesenteric arteries assessed as vasorelaxation by Organ bath assay. The data set is classed as tissue-based, Artery.

In another data set the target is Cytochrome P450 2C19 (Homo sapiens, UniProt P33261). As to the kind of experiment: Inhibition of CYP2C19 in human liver microsomes using S-mephenytoin as substrate preincubated for 10 mins followed by NADPH addition and measured after 20 mins by LC/MS/MS analysis.
The target of a further data set is T3, Cytochrome P450 2C8 (Homo sapiens, UniProt P10632).
T3 sequence (P10632 whole entry): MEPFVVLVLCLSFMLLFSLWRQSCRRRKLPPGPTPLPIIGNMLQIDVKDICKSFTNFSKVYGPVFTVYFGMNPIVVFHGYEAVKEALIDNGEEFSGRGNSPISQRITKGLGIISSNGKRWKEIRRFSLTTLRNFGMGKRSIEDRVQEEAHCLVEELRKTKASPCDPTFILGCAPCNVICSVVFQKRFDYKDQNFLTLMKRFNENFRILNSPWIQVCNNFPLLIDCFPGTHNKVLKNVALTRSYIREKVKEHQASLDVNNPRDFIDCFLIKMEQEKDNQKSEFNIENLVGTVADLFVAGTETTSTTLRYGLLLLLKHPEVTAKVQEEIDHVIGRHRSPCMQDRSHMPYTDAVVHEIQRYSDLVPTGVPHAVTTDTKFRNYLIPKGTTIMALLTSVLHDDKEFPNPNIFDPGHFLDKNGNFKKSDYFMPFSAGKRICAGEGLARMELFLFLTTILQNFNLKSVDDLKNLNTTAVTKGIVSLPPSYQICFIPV
As to the kind of experiment: Inhibition of CYP2C8 in human liver microsomes using amodiaquine as a substrate preincubated for 10 mins followed by NADPH addition and measured after 10 mins by LC/MS/MS analysis.

A short description of data set [5]: Half life in fasted C57BL/6 mouse at 3 mg/kg, iv by LC-MS/MS analysis. The format is ADME, organism-based. Particulars: in vivo.
The nature of data set [6]: Cmax in fasted C57BL/6 mouse at 10 mg/kg, po by LC-MS/MS analysis. The arrangement: dose 10 mg/kg, route po. The data set is classed as ADME, organism-based. The following applies: in vivo. The essentials: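 EDTA-K2 plasma was protein-precipitated with internal standard and centrifuged 20 min at 4 °C. Analysis by LC-MS/MS against a 1–1000 ng/mL calibration curve.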

A short description of data set [7]: Half life in fasted C57BL/6 mouse at 10 mg/kg, po by LC-MS/MS analysis. The data set is classed as ADME, organism-based. Particulars: in vivo.
Data set [8] can be described thus: AUC (0 to infinity) in fasted C57BL/6 mouse at 10 mg/kg, po by LC-MS/MS analysis. The data set is classed as ADME, organism-based. More on the design: time infinity, dose 10 mg/kg, route po. Particulars: in vivo.
Data set [9] has as its target T4, Atrial natriuretic peptide receptor 3 (Rattus norvegicus) (UniProt P41740).
T4 sequence (whole entry): T1 sequence (P41740 whole entry)
In words: Agonist activity at NPRC in rat small mesenteric arteries assessed as inhibition of cANF4-23 induced vasorelaxation in presence of osteocrin by Organ bath assay. The format is tissue-based. The following applies: Artery, filed as agonist. The essentials: (§1)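 Small mesenteric artery rings from male Wistar rats in classical tissue-bath pharmacology. Vessels were preincubated 15 min with M372049 10 μM or osteocrin 100 nM before the vasorelaxant response to test agents was assessed.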

Data set [10] addresses T4, Atrial natriuretic peptide receptor 3 (Rattus norvegicus). In words: Agonist activity at NPRC in rat aorta assessed as inhibition of cANF4-23 induced vasorelaxation in presence of M372049 by Organ bath assay. The format is tissue-based. Particulars: filed as agonist.
Data set [11] has the same target. As to the kind of experiment: Agonist activity at NPRC in rat small mesenteric arteries assessed as inhibition of cANF4-23 induced vasorelaxation in presence of M372049 by Organ bath assay. The data set is classed as tissue-based. The following applies: Artery, filed as agonist. Summed up:
as §1

The conditions of data set [12]: rat, hepatocytes, 20 min, 1 µM.
The nature of a further data set: in vivo. The following applies: C57BL/6, mouse, po, 10 mg/kg.

pEC50, pIC50: −log10 of the molar value. In brackets after ≈: the same amount, converted by molar mass. Activity calls are given as the source filed them.

Sequence of Cytochrome P450 2C19 (P33261 whole entry): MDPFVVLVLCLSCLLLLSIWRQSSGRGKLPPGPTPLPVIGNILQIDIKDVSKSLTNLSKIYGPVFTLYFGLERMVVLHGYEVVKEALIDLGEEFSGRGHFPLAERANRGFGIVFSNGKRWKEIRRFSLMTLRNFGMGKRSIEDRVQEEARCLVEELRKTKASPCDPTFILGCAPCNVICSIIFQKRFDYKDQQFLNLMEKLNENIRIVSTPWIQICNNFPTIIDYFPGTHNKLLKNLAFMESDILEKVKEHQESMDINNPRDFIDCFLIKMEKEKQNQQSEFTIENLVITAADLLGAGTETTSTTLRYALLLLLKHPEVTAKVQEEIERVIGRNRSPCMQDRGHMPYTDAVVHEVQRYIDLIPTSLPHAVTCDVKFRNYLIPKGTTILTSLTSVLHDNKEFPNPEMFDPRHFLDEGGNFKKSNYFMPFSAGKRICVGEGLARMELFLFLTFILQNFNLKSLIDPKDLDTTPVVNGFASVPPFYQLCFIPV

A word on the solubility: it is how much of the substance goes into solution per volume. As a reminder, the pEC50 is −log10 of the EC50, conventionally taken in molar units. In general, pIC50 refers to the IC50 on a negative log10 scale, so that one unit is a factor of ten. Higher therefore signals a small IC50. Broadly, the half-life is the time needed for the level to fall by half in the phase considered. A higher half-life goes with slow loss. In general, Cmax refers to the highest concentration seen after dosing. Broadly, the AUC(0-inf) is the area under the concentration-time curve extrapolated to infinity. A lower AUC(0-inf) goes with low exposure. For orientation: Tmax means the time from dosing to the highest level. Consider `CC(=O)Nc1ccc(Nc2ncnc(NCCC(=O)OC(C)(C)C)n2)cc1`, for which, in data set [1], the CLH came to 11.8 µL/min. In data set [2], the solubility was 71.17 mg/mL (≈ 191 mM). Further, the figures for the pEC50 in data set [3] and in data set [4] were 4.81 and 5.80, respectively. Moreover, the pIC50 against Cytochrome P450 2C19 and on Cytochrome P450 2C8 was below 4.30 each time. Also, the half-life in data set [5] is 34 min; in [7], 82.2 min. The compound also returned a Cmax in [6] of 612 ng/mL. Further, the area under the curve AUC(0-inf) in [8] was 653 ng·h/mL. Besides, the outcome in [9], in data set [10] and in [11] was Active. This compound had a t1/2 in data set [12] of 117.1 min. For the same compound, the Tmax in the data set “in vivo” was 15 min.
